From ChEMBL document CHEMBL5042553 (J Med Chem, 2022)
The source made the active and inactive calls. The rule behind the calls is not given here.

How the values were obtained:
[1] = biological target: T1, von Hippel-Lindau disease tumor suppressor/Histone deacetylase 1 (Homo sapiens, UniProt Q13547+P40337); experiment: Protac activity at VHL/HDAC1 in human HCT-116 cells assessed as induction of HDAC1 degradation at 1 to 10 uM incubated for 24 hrs by Western blot analysis; type: cell-based; settings: dose 1-10 µM
Procedure, shortened: (§1)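 HCT116 cells (37 °C, 5% CO₂) seeded for 24 h, then given DMSO or PROTAC (0.01–10 μM) in fresh medium for 2–48 h. Lysates made in Tris/NaCl/NP-40/Triton X-100 buffer with protease inhibitor; histones acid-extracted with 0.4 N H₂SO₄. 30 μg protein or 10 μL histone extract per lane run on 4–12% bis-Tris gels. Quantitative western blotting used IR-dye secondaries and band densitometry, referenced to DMSO; two independent biological replicates.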
Target sequence in this assay (P40337 whole entry, looked up): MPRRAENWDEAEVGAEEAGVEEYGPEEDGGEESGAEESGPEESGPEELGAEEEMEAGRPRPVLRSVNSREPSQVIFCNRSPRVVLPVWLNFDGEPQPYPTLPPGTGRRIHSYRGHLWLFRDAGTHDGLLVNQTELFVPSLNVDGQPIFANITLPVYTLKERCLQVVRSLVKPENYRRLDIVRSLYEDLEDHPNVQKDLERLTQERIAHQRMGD
Target sequence in this assay (Q13547 whole entry, looked up): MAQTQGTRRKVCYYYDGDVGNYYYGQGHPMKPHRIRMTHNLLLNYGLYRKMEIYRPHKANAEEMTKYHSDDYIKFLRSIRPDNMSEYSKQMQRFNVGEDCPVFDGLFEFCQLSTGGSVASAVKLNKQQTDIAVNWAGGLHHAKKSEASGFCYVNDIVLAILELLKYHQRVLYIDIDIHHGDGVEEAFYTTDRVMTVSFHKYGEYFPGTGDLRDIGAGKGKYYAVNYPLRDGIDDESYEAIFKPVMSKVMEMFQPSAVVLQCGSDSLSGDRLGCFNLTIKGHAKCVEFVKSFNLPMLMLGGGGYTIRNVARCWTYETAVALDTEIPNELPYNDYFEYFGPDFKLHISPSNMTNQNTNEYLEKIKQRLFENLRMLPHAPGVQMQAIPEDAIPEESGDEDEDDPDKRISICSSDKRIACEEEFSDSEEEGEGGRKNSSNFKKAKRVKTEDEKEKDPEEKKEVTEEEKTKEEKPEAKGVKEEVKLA

[2] = biological target: T2, von Hippel-Lindau disease tumor suppressor/Histone deacetylase 2 (Homo sapiens) (UniProt Q92769+P40337); experiment: Protac activity at VHL/HDAC2 in human HCT-116 cells assessed as induction of HDAC2 degradation at 1 to 10 uM incubated for 24 hrs by Western blot analysis; type: cell-based; settings: dose 1-10 µM; procedure, shortened: as §1
T2 sequence (P40337 whole entry, looked up): as the sequence (P40337 whole entry, looked up) above
T2 sequence (Q92769 whole entry, looked up): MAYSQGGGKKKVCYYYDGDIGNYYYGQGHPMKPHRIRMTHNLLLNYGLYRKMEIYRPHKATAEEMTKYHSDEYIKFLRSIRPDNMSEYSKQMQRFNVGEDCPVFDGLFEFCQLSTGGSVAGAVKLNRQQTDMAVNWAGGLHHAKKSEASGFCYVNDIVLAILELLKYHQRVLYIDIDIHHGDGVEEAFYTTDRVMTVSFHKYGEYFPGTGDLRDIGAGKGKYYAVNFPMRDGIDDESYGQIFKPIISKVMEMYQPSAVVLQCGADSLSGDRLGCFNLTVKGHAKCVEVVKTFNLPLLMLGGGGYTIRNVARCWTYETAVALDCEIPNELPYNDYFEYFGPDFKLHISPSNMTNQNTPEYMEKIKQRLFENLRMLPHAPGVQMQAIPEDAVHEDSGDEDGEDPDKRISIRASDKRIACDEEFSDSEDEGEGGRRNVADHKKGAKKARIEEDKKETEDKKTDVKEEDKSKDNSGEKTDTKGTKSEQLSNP

[3] = biological target: T3, von Hippel-Lindau disease tumor suppressor/Histone deacetylase 3 (Homo sapiens, UniProt O15379+P40337); experiment: Protac activity at VHL/HDAC3 in human HCT-116 cells assessed as induction of HDAC3 degradation at 1 to 10 uM incubated for 24 hrs by Western blot analysis; type: cell-based; settings: dose 1-10 µM; procedure, shortened: as §1
Target sequence in this assay (O15379 whole entry, looked up): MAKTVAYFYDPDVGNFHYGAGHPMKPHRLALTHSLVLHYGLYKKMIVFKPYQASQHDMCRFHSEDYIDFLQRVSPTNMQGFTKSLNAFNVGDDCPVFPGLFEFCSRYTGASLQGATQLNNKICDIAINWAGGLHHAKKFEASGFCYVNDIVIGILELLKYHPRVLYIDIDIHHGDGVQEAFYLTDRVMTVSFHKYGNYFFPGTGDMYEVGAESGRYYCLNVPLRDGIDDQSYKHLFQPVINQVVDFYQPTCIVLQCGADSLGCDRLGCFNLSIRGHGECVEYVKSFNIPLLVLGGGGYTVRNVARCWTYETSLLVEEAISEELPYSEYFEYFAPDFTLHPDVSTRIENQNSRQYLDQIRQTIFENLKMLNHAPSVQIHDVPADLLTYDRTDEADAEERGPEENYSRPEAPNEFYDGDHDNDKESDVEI
Target sequence in this assay (P40337 whole entry, looked up): as the sequence (P40337 whole entry, looked up) above

[4] = biological target: T3, von Hippel-Lindau disease tumor suppressor/Histone deacetylase 3; experiment: Protac activity at VHL/HDAC3 in human HCT-116 cells assessed as induction of HDAC3 degradation at 10 uM incubated for 24 hrs by Western blot analysis; type: cell-based; procedure, shortened: as §1
Target sequence in this assay (O15379 whole entry, looked up): as the sequence (O15379 whole entry, looked up) above
Target sequence in this assay (P40337 whole entry, looked up): as the sequence (P40337 whole entry, looked up) above

[5] = biological target: T3, von Hippel-Lindau disease tumor suppressor/Histone deacetylase 3; experiment: Protac activity at VHL/HDAC3 in human HCT-116 cells assessed as induction of HDAC3 degradation at 1 uM measured after 15 hrs by Western blot analysis; type: cell-based; procedure, shortened: as §1
Target sequence in this assay (O15379 whole entry, looked up): as the sequence (O15379 whole entry, looked up) above
Target sequence in this assay (P40337 whole entry, looked up): as the sequence (P40337 whole entry, looked up) above

[6] = biological target: T2, von Hippel-Lindau disease tumor suppressor/Histone deacetylase 2 (Homo sapiens); experiment: Protac activity at VHL/HDAC2 in human HCT-116 cells assessed as induction of HDAC2 degradation at 10 uM measured after 4 hrs by Western blot analysis; type: cell-based; procedure, shortened: as §1
HCT-116 [7] = experiment: Induction of apoptosis in HCT-116 cells assessed as accumulation of cells in Sub-G1 phase at 10 uM measured after 48 hrs by flow cytometry analysis; settings: Homo sapiens
[8] = biological target: T2, von Hippel-Lindau disease tumor suppressor/Histone deacetylase 2 (Homo sapiens); experiment: Protac activity at VHL/HDAC2 in human HCT-116 cells assessed as fold increase in H3K56ac at 10 uM measured after 8 hrs by Western blot analysis relative to control; type: cell-based; procedure, shortened: as §1
[9] = biological target: T1, von Hippel-Lindau disease tumor suppressor/Histone deacetylase 1; experiment: Protac activity at VHL/HDAC1 in human HCT-116 cells assessed as induction of HDAC1 degradation at 10 uM measured after 4 hrs by Western blot analysis; type: cell-based; procedure, shortened: as §1
Target sequence in this assay (P40337 whole entry, looked up): as above
Target sequence in this assay (Q13547 whole entry, looked up): as the sequence (Q13547 whole entry, looked up) above

[10] = biological target: T3, von Hippel-Lindau disease tumor suppressor/Histone deacetylase 3; experiment: Protac activity at VHL/HDAC3 in human HCT-116 cells assessed as induction of HDAC3 degradation at 10 uM measured after 36 to 48 hrs by Western blot analysis; type: cell-based; settings: time 36-48 hrs; procedure, shortened: as §1
Target sequence in this assay (O15379 whole entry, looked up): as the sequence (O15379 whole entry, looked up) above
Target sequence in this assay (P40337 whole entry, looked up): as the sequence (P40337 whole entry, looked up) above

[11] = biological target: T1, von Hippel-Lindau disease tumor suppressor/Histone deacetylase 1; experiment: Protac activity at VHL/HDAC1 in human HCT-116 cells assessed as induction of HDAC1 degradation at 1 uM measured upto 48 hrs by Western blot analysis; type: cell-based; settings: time hrs <=48; procedure, shortened: as §1
Target sequence in this assay (P40337 whole entry, looked up): as above
Target sequence in this assay (Q13547 whole entry, looked up): as the sequence (Q13547 whole entry, looked up) above

[12] = biological target: T3, von Hippel-Lindau disease tumor suppressor/Histone deacetylase 3; experiment: Protac activity at VHL/HDAC3 in human HCT-116 cells assessed as induction of HDAC3 degradation at 1 uM measured after 4 hrs by Western blot analysis; type: cell-based; procedure, shortened: as §1
Target sequence in this assay (O15379 whole entry, looked up): as the sequence (O15379 whole entry, looked up) above
Target sequence in this assay (P40337 whole entry, looked up): as the sequence (P40337 whole entry, looked up) above

[13] = biological target: T1, von Hippel-Lindau disease tumor suppressor/Histone deacetylase 1; experiment: Protac activity at VHL/HDAC1 in human HCT-116 cells assessed as fold increase in H3K56ac at 10 uM measured after 8 hrs by Western blot analysis relative to control; type: cell-based; procedure, shortened: as §1
Target sequence in this assay (P40337 whole entry, looked up): as above
Target sequence in this assay (Q13547 whole entry, looked up): as the sequence (Q13547 whole entry, looked up) above

[14] = biological target: T1, von Hippel-Lindau disease tumor suppressor/Histone deacetylase 1; experiment: Protac activity at VHL/HDAC1 in human HCT-116 cells assessed as induction of HDAC1 degradation at 1 uM incubated for 24 hrs by Western blot analysis; type: cell-based; procedure, shortened: as §1
Target sequence in this assay (P40337 whole entry, looked up): as the sequence (P40337 whole entry, looked up) above
Target sequence in this assay (Q13547 whole entry, looked up): as the sequence (Q13547 whole entry, looked up) above

[15] = biological target: T2, von Hippel-Lindau disease tumor suppressor/Histone deacetylase 2 (Homo sapiens); experiment: Protac activity at VHL/HDAC2 in human HCT-116 cells assessed as induction of HDAC2 degradation at 1 uM measured upto 48 hrs by Western blot analysis; type: cell-based; settings: time hrs <=48; procedure, shortened: as §1
[16] = biological target: T2, von Hippel-Lindau disease tumor suppressor/Histone deacetylase 2 (Homo sapiens); experiment: Protac activity at VHL/HDAC2 in human HCT-116 cells assessed as reduction in LSD1 level measured after 48 hrs by Western blot analysis; set-up: scale not given: the % may be the effect or the level left
[17] = biological target: T3, von Hippel-Lindau disease tumor suppressor/Histone deacetylase 3; experiment: Protac activity at VHL/HDAC3 in human HCT-116 cells assessed as induction of HDAC3 degradation at 10 uM measured upto 24 hrs by Western blot analysis; type: cell-based; settings: time hrs <=24; procedure, shortened: as §1
Target sequence in this assay (O15379 whole entry, looked up): as the sequence (O15379 whole entry, looked up) above
Target sequence in this assay (P40337 whole entry, looked up): as the sequence (P40337 whole entry, looked up) above

[18] = biological target: T1, von Hippel-Lindau disease tumor suppressor/Histone deacetylase 1; experiment: Protac activity at VHL/HDAC1 in human HCT-116 cells assessed as reduction in LSD1 level measured after 48 hrs by Western blot analysis; set-up: scale not given: the % may be the effect or the level left
Target sequence in this assay (P40337 whole entry, looked up): as above
Target sequence in this assay (Q13547 whole entry, looked up): as the sequence (Q13547 whole entry, looked up) above

HCT-116 [19] = experiment: Induction of apoptosis in human HCT-116 cells assessed as accumulation of cells in Sub-G1 phase at 10 uM measured after 24 hrs by flow cytometry analysis
[20] = Inhibition of HDAC1-CoREST-LSD1 (unknown origin) using Boc- (Ac)Lys-AMC as substrate preincubated for 1 hr followed by substrate addition and measured after 1 hr by fluorescent assay; set-up: species or system Homo sapiens
[21] = biological target: T3, von Hippel-Lindau disease tumor suppressor/Histone deacetylase 3; experiment: Protac activity at VHL/HDAC3 in human HCT-116 cells assessed as induction of HDAC3 degradation incubated for 24 hrs by Western blot analysis; type: cell-based
Target sequence in this assay (O15379 whole entry): as the sequence (O15379 whole entry, looked up) above
Target sequence in this assay (P40337 whole entry): as the sequence (P40337 whole entry, looked up) above

[22] = Inhibition of HDAC2-CoREST-LSD1 (unknown origin) using Boc- (Ac)Lys-AMC as substrate preincubated for 1 hr followed by substrate addition and measured after 1 hr by fluorescent assay; set-up: species or system Homo sapiens
HCT-116 [23] = experiment: Cytotoxicity against human HCT-116 cells assessed as reduction in cell viability measured after 48 hrs by cell-titer glo assay; type: functional, cell-based
[24] = Inhibition of HDAC3-SMRT (unknown origin) using Boc- (Ac)Lys-AMC as substrate preincubated for 1 hr followed by substrate addition and measured after 1 hr by fluorescent assay; set-up: species or system Homo sapiens
[25] = biological target: T1, von Hippel-Lindau disease tumor suppressor/Histone deacetylase 1; experiment: Protac activity at VHL/HDAC1 in human HCT-116 cells assessed as induction of HDAC1 degradation incubated for 24 hrs by Western blot analysis; type: cell-based
Target sequence in this assay (Q13547 whole entry): as the sequence (Q13547 whole entry, looked up) above
Target sequence in this assay (P40337 whole entry): as the sequence (P40337 whole entry, looked up) above

Activity [1] | Activity [2] | Activity [3] | Structure (SMILES) | also measured
inactive | inactive |  | Cc1ncsc1-c1ccc(CNC(=O)[C@@H]2C[C@@H](O)CN2C(=O)[C@@H](NC(=O)COCCOCCOCC(=O)Nc2ccc(C(=O)Nc3cc(-c4cccs4)ccc3N)cc2)C(C)(C)C)cc1 | 
 |  | Active | Cc1ncsc1-c1ccc(CNC(=O)[C@@H]2C[C@@H](O)CN2C(=O)C(NC(=O)CCCCCCCCCCC(=O)Nc2ccc(C(=O)Nc3ccc(F)cc3N)cc2)C(C)(C)C)cc1 (single isomer, unassigned) | 
inactive | inactive | inactive | Cc1ncsc1-c1ccc(CNC(=O)[C@@H]2CC(O)CN2C(=O)[C@@H](NC(=O)COCCOCCOCCOCC(=O)Nc2ccc(C(=O)Nc3ccccc3N)cc2)C(C)(C)C)cc1 (single isomer, unassigned) | 
inactive | inactive | inactive | Cc1ncsc1-c1ccc(CNC(=O)[C@@H]2C[C@@H](O)CN2C(=O)[C@@H](NC(=O)COCCOCCOCC(=O)Nc2ccc(C(=O)Nc3ccccc3N)cc2)C(C)(C)C)cc1 | 
inactive | inactive | inactive | Cc1ncsc1-c1ccc(CNC(=O)[C@@H]2C[C@@H](O)CN2C(=O)[C@@H](NC(=O)COCCOCC(=O)Nc2ccc(C(=O)Nc3ccccc3N)cc2)C(C)(C)C)cc1 | 

The next lines start with the molecule.

Structure (SMILES) | Activity [1] | Activity [2] | Activity [3] | also measured
Cc1ncsc1-c1ccc(CNC(=O)[C@@H]2C[C@@H](O)CN2C(=O)[C@@H](NC(=O)CCCCCCCC(=O)Nc2ccc(C(=O)Nc3cc(-c4cccs4)ccc3N)cc2)C(C)(C)C)cc1 | inactive | inactive |  | 
Cc1ncsc1-c1ccc(CNC(=O)[C@@H]2C[C@@H](O)CN2C(=O)[C@@H](NC(=O)CCCCCCCCCCCCC(=O)Nc2ccc(C(=O)Nc3ccccc3N)cc2)C(C)(C)C)cc1 | Active | Active |  | 
Cc1ncsc1-c1ccc(CNC(=O)[C@@H]2C[C@@H](O)CN2C(=O)[C@@H](NC(=O)CCCCCCCCCC(=O)Nc2ccc(C(=O)Nc3ccccc3N)cc2)C(C)(C)C)cc1 | Active | Active | inactive | 
Cc1ncsc1-c1ccc(CNC(=O)[C@@H]2C[C@@H](O)CN2C(=O)[C@@H](NC(=O)CCCCCCCCCCC(=O)Nc2ccc(C(=O)Nc3ccccc3N)cc2)C(C)(C)C)cc1 |  |  |  | Activity [4]: Active
Cc1ncsc1-c1ccc(CNC(=O)[C@@H]2C[C@@H](O)CN2C(=O)[C@@H](NC(=O)COCCCCCCCCCOCC(=O)Nc2ccc(C(=O)Nc3ccccc3N)cc2)C(C)(C)C)cc1 |  |  |  | Activity [5]: Active; Activity [6]: Active; Activity (HCT-116 [7]): Active; fold change (FC) [8]: 2; Activity [9]: Active; Activity [10]: 50%; Activity [11]: Active; Activity [12]: Active; fold change (FC) [13]: 2; Activity [14]: Active; Activity [15]: Active; Activity [16]: 40%; Activity [17]: inactive; Activity [18]: 40%; Activity (HCT-116 [19]): Active
CC(=O)NC(C(=O)N1C[C@H](O)C[C@H]1C(=O)NCc1ccc(-c2scnc2C)cc1OCCCCNC(=O)CCCCCCCC(=O)Nc1ccc(C(=O)Nc2ccccc2N)cc1)C(C)(C)C (single isomer, unassigned) | Active |  |  | 
CC(=O)NC(C(=O)N1C[C@H](O)C[C@H]1C(=O)NCc1ccc(-c2scnc2C)cc1OCCCCCCCCCCCC(=O)Nc1ccc(C(=O)Nc2ccccc2N)cc1)C(C)(C)C (single isomer, unassigned) |  |  |  | IC50 [20]: 1510 nM; DC50 [21]: 1380 nM; IC50 [22]: 3.46 µM; Activity (HCT-116 [23]): inactive; IC50 [24]: 3.81 µM; DC50 [25]: 3.51 µM
Cc1ncsc1-c1ccc(CNC(=O)[C@@H]2C[C@@H](O)CN2C(=O)[C@@H](NC(=O)CCCCCCCCC(=O)Nc2ccc(C(=O)Nc3ccccc3N)cc2)C(C)(C)C)cc1 | Active | Active | inactive | 
Cc1ncsc1-c1ccc(CNC(=O)[C@@H]2C[C@@H](O)CN2C(=O)[C@@H](NC(=O)COCCCCCCCCCOCC(=O)Nc2ccc(C(=O)Nc3ccc(F)cc3N)cc2)C(C)(C)C)cc1 |  |  |  | Activity [14]: Active
Cc1ncsc1-c1ccc(CNC(=O)[C@@H]2C[C@@H](O)CN2C(=O)[C@@H](NC(=O)CCCCCCCC(=O)Nc2ccc(C(=O)Nc3ccccc3N)cc2)C(C)(C)C)cc1 | Active | Active | inactive | 
Cc1ncsc1-c1ccc(CNC(=O)[C@@H]2C[C@@H](O)CN2C(=O)[C@@H](NC(=O)CCCCCCCCCCC(=O)Nc2ccc(C(=O)Nc3cc(-c4cccs4)ccc3N)cc2)C(C)(C)C)cc1 | inactive | inactive |  | 
Cc1ncsc1-c1ccc(CNC(=O)[C@@H]2C[C@@H](O)CN2C(=O)[C@@H](NC(=O)CCCN2CCN(CCCC(=O)Nc3ccc(C(=O)Nc4ccccc4N)cc3)CC2)C(C)(C)C)cc1 | inactive | inactive | inactive | 
CC(=O)NC(C(=O)N1C[C@H](O)C[C@H]1C(=O)NCc1ccc(-c2scnc2C)cc1OCCCCNC(=O)CCCCC(=O)Nc1ccc(C(=O)Nc2ccccc2N)cc1)C(C)(C)C (single isomer, unassigned) | Active |  |  | 
Cc1ncsc1-c1ccc(CNC(=O)[C@@H]2C[C@@H](O)CN2C(=O)C(NC(=O)COCCOCCOCC(=O)Nc2ccc(C(=O)Nc3ccc(F)cc3N)cc2)C(C)(C)C)cc1 (single isomer, unassigned) |  |  |  | Activity [4]: Active
Cc1ncsc1-c1ccc(CNC(=O)[C@@H]2C[C@@H](O)CN2C(=O)[C@@H](NC(=O)COCCCCCCOCC(=O)Nc2ccc(C(=O)Nc3ccccc3N)cc2)C(C)(C)C)cc1 |  |  |  | Activity [14]: inactive
